Results as given in ChEMBL document CHEMBL2375282, “Spirohexenolide A targets human macrophage migration inhibitory factor (hMIF)” (J Nat Prod, 2013).
Calls of active or inactive are those of the source. No cut-off for these calls is given here.

Experiments:
[1] = test system: HCT-116; test: Cytotoxicity against human HCT116 cells assessed as membrane blebbing at 10 uM after 24 hrs by inverted confocal microscopic analysis; assay type: cell-based; settings: hct-116, 24 h
How it was run: (§1)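 Live HCT116 cells in McCoy's 5A with 10% FCS, 37 °C, 5% CO2. Compound added as 10× stock in media, final DMSO under 0.5%. Time-lapse imaging over 24 h at 10–15 min intervals, then spinning-disk confocal at selected times (1, 6, 24 h) with IAF tag excitation 360 nm and emission 470 nm. Lysosomes counterstained with LysoTracker Red after fixation in formaldehyde/glutaraldehyde.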

[2] = test system: HCT-116; test: Cellular uptake in human HCT116 cells assessed as increase in blue fluorescence at 10 uM after 1 hr by inverted confocal microscopic analysis; assay type: ADME, cell-based; settings: hct-116, 1 h; how it was run: as §1
[3] = Drug uptake in human HCT116 cell cytoplasm at 10 uM after 1 hr by inverted confocal microscopic analysis; assay type: ADME, cell-based; settings: hct-116, 1 h; how it was run: as §1
[4] = molecular target: T1, Macrophage migration inhibitory factor (Homo sapiens) (UniProt P14174); test: Binding affinity to MIF in human HCT116 whole cell lysates by Western blotting analysis; settings: HCT-116
T1 sequence (whole entry): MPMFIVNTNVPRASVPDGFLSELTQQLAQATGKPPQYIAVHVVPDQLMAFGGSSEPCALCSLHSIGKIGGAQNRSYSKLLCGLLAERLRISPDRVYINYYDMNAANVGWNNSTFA
How it was run: (§2)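 Affinity capture with immunoaffinity-fluorescent (IAF)-tagged probe. Live-cell route: HCT116 cells incubated 4 h at 37 °C with 15 μg probe in 15 mL media, then lysed (D-PBS, 5 mM EDTA, 1% NP-40, protease inhibitors). Whole-lysate route: probe added after lysis. Lysate immunoprecipitated on anti-IAF mAb resin 4 h at 4 °C. Elution with 0.1 M glycine-HCl pH 2.5, then NuPAGE and blotting with anti-hMIF mAb.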

[5] = molecular target: T1, Macrophage migration inhibitory factor (Homo sapiens); test: Inhibition of human recombinant MIF tautomerase activity expressed in Escherichia coli BL21(DE3) at 100 uM in presence of dopachrome
How it was run: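 Dopachrome made from 0.24 mM DOPA plus 0.48 mM NaIO4 in 25 mM potassium phosphate pH 7.2, 5 min at rt. Added 1:1 to wells holding 10 μM purified recombinant hMIF premixed with 100 μM compound. Kinetics followed immediately at 485 nm. Controls: buffer, compound alone, hMIF alone.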

[6] = molecular target: T1, Macrophage migration inhibitory factor (Homo sapiens); test: Binding affinity to MIF in human HCT116 live cell lysates by Western blotting analysis; settings: HCT-116; how it was run: as §2
[7] = Drug uptake in human HCT116 cell membrane at 10 uM after 1 hr by inverted confocal microscopic analysis; assay type: ADME, cell-based; settings: hct-116, 1 h; how it was run: as §1
[8] = test system: HCT-116; test: Cytotoxicity against human HCT116 cells by MTT assay; assay type: functional, cell-based
How it was run: (§3)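 HCT-116 cells grown in McCoy's 5A with 10% heat-inactivated FCS and penicillin/streptomycin at 37 °C, 5% CO2. Conventional MTT assay, run in triplicate at 5 or 6 concentrations spanning 0 to 0.035 mg/mL. Repeated until deviation fell within 5%.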

[9] = test system: HCT-116; test: Cytotoxicity against human HCT116 cells assessed as compaction of chromatin at 10 uM after 24 hrs by inverted confocal microscopic analysis; assay type: cell-based; settings: hct-116, 24 h; how it was run: as §1
[10] = Cellular uptake in human HCT116 cells assessed as lysosomal localization at 10 uM after 6 to 12 hrs by inverted confocal microscopic analysis; assay type: ADME, cell-based, Lysosome; settings: hct-116, 10 µM; how it was run: as §1
[11] = molecular target: T1, Macrophage migration inhibitory factor (Homo sapiens); test: Binding affinity to human recombinant MIF expressed in Escherichia coli BL21(DE3) lysates by Western blotting analysis
How it was run: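 E. coli BL21(DE3) lysate expressing recombinant hMIF (pET-11b, 0.4 mM IPTG, 4 h), 1–2 mg net protein. Immunoprecipitated with 1 μg IAF-tagged probe on anti-IAF mAb resin, 4 h at 4 °C. Glycine-HCl pH 2.5 elution. Blot probed with mouse anti-hMIF monoclonal and AP-conjugated secondary, BCIP/NBT development.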

[12] = test system: HCT-116; test: Growth inhibition of human HCT116 cells; assay type: functional; how it was run: as §3
[13] = Cytotoxicity against human NCI60 cells by MTT assay; assay type: functional
[14] = molecular target: T1, Macrophage migration inhibitory factor (Homo sapiens); test: Inhibition of human recombinant Alexa 488-labeled MIF expressed in Escherichia coli BL21(DE3) assessed as inhibition of uptake into human HCT116 cells at 30 uM after 2 hrs by inverted confocal microscopic analysis; settings: HCT-116
How it was run: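 Recombinant hMIF labeled with Alexa Fluor 488 (~0.3 dye per protein) in NaHCO3 pH 8.3. HCT-116 cells given 1.5 μM Alexa-hMIF premixed with 30 μM compound for 2 h at 37 °C, then washed and fixed with formaldehyde/glutaraldehyde. Two-color confocal imaging: 375 nm excitation with 448 nm emission, and 488 nm excitation with 524 nm emission.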

[15] = molecular target: T2, Macrophage migration inhibitory factor (Homo sapiens, UniProt P14174); test: Binding affinity to human recombinant MIF expressed in Escherichia coli BL21(DE3) by isothermal titration calorimetric assay
T2 sequence (P14174 whole entry): T1 sequence (whole entry)
How it was run: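 Recombinant hMIF from E. coli BL-21(DE3) (pET-11b), purified by SP/Q flow-through, dialyzed in 50 mM potassium phosphate pH 7.4. ITC at 30 °C: 1.25 mM hMIF titrated from syringe into 1.5 mL of 0.5 mM ligand in the same buffer with 2% DMSO. Buffer-only titration used as control. Kd fitted with a sigmoid function over multiple analyses.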

[16] = molecular target: T1, Macrophage migration inhibitory factor (Homo sapiens); test: Inhibition of human MIF-mediated AKT phosphorylation expressed in mouse NIH/3T3 cells after 30 mins by Western blotting analysis; assay type: cell-based; settings: NIH3T3
How it was run: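 NIH/3T3 cells grown 24 h in DMEM with 10% FCS in 12-well plates, then serum-starved 24 h. Treated 30 min with hMIF (1 μg) plus DMSO or plus compound (0.1 μg) in 100 μL medium. Lysates blotted for p-Akt Ser473, total Akt and GAPDH. p-Akt/Akt ratio normalized to GAPDH, with untreated cells set to 1. Three independent experiments.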

[17] = read-out: LC50 (the source's name)

CC1=C[C@]2(C)/C=C(C)/C=C/C[C@@H](OC(=O)CCC(=O)NCCCCCCNC(=O)Cc3cc(=O)oc4cc(N(C)C)ccc34)/C=C3C=C/C(=C4\C(=O)O[C@]2(C[C@@H]1C)C4=O)OC/3
Activity [1]: Toxic
Drug uptake [2]: Active
Drug uptake [3]: Active
Activity [4]: Active
inhibition [5]: inactive
Activity [6]: Active
Drug uptake [7]: Active
IC50 [8]: 6 µM
Activity [9]: Toxic
Drug uptake [10]: Active
Activity [11]: Active

CC1=C[C@]2(C)/C=C(C)/C=C/C[C@@H](O)/C=C3C=C/C(=C4\C(=O)O[C@]2(C[C@@H]1C)C4=O)OC/3
GI50 [12]: 0.79 µM
TGI [12]: 5.01 µM
CC50 [12, 17]: 100 µM
GI50 [13]: 2.16 µM
TGI [13]: 8.81 µM
CC50 [13, 17]: 33.2 µM
inhibition [14]: Active
inhibition [5]: inactive
IC50 [8]: 36 µM
Kd [15]: 35.9 µM
inhibition [16]: Active

CC1=C[C@]2(C)/C=C(C)/C=C/C[C@@H](OC(=O)CCn3cc(CNC(=O)Cc4cc(=O)oc5cc(N(C)C)ccc45)nn3)/C=C3C=C/C(=C4\C(=O)O[C@]2(C[C@@H]1C)C4=O)OC/3
IC50 [8]: 21.2 µM
